Experimental findings from ChEMBL document CHEMBL1124018, “Synthesis and pharmacological properties of "soft drug" derivatives related to perhexiline” (J Med Chem, 1988) are described below.

This test has as its target T1, Adrenergic receptor alpha-1 (Rattus norvegicus, UniProt P15823+P23944+P43140).
T1 sequence (P15823 whole entry): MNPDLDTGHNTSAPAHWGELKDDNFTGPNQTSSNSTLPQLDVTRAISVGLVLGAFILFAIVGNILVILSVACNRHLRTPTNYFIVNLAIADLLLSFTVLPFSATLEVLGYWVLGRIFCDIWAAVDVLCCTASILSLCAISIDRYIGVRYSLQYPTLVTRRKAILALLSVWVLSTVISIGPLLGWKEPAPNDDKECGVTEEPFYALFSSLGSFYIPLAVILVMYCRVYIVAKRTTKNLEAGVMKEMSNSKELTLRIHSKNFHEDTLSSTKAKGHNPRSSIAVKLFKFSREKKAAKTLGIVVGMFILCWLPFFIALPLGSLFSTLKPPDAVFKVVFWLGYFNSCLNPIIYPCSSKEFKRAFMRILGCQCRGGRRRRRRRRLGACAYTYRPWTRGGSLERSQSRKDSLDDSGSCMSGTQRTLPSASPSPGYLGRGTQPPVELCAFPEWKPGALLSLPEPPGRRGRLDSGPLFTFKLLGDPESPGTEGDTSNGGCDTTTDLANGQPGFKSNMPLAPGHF
T1 sequence (P23944 whole entry): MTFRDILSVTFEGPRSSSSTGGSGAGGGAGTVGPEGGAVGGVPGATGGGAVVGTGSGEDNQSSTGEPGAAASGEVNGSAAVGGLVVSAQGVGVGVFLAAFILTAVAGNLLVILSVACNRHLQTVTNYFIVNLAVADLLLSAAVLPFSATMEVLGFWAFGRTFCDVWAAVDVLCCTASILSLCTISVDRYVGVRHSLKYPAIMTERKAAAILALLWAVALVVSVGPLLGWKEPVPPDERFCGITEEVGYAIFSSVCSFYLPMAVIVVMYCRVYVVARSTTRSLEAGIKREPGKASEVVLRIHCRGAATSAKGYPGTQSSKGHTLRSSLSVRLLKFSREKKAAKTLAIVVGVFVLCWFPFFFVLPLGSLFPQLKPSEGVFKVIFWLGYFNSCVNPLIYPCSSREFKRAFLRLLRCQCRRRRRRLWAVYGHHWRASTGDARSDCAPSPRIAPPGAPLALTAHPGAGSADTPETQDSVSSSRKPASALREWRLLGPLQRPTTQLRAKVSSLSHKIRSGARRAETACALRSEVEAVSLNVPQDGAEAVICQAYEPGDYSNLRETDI
T1 sequence (P43140 whole entry): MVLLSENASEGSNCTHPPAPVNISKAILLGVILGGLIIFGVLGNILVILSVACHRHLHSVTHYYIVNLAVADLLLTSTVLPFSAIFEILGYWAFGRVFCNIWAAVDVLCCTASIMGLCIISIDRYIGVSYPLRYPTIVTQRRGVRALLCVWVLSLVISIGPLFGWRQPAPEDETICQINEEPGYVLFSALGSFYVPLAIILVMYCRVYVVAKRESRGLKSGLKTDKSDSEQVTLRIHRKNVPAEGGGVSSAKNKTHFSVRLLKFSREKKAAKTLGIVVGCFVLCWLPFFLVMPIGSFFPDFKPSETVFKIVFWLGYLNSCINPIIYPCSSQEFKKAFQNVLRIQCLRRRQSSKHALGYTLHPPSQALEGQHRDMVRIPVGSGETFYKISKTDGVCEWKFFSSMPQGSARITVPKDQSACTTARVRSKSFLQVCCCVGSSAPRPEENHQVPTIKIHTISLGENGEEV
As to the kind of experiment: Alpha adrenergic receptor activity in rat aorta. It counts as tissue-based. Summed up: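 Rat aortic strips held at 2 g resting tension, stabilized about 1 h. Propranolol 10^-6 M for 30 min to block β-receptors. Isometric contraction recorded. Tissues primed with an agonist level giving 70-80% of maximal response, then washed every 15 min for 60 min. Two cumulative norepinephrine curves (10^-10–10^-7 M), with ascorbic acid 1.13 × 10^-5 M present, run before and after 30 min antagonist preincubation. One antagonist concentration per preparation. Reported as pA2.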
Usually pA2 stands for the negative logarithm of the molar antagonist concentration that doubles the agonist concentration needed for the same response. A low value points to a weaker antagonist. In the case of `O=C(NCc1ncc[nH]1)C(c1ccccc1)C1CCCCC1.O=C(O)C(=O)O` (stereo not drawn), the pA2 is given as 5.2.

The molecule `Cl.O=C(NCC1=NCCN1)C(c1ccccc1)C1CCCCC1` (stereo not drawn) had a pA2 of 6.1.

`CN(CC(=O)NC(c1ccccc1)C1CCCCC1)C1CCCCC1.O=C(O)/C=C\C(=O)O` (stereo not drawn) showed a pA2 of 6.7.

`CN(CC(=O)NC(c1ccccc1)C1CCCCC1)CC1COc2ccccc2O1.O=C(O)C(=O)O` (stereo not drawn): the pA2 was 6.15.

For `O=C(NCCN1CCCCC1)C(c1ccccc1)C1CCCCC1.O=C(O)C(=O)O` (stereo not drawn), the pA2 was 6.

In turn, `O=C(Cc1c[nH]cn1)NC(c1ccccc1)C1CCCCC1.O=C(O)/C=C\C(=O)O` (stereo not drawn) registered a pA2 of 5.3.

`O=C(CCNC1CCCCC1)NC(c1ccccc1)C1CCCCC1` (stereo not drawn) came in with a pA2 of 6.1.

The molecule `NCC(=O)NC(c1ccccc1)C1CCCCC1.O=C(O)/C=C\C(=O)O` (stereo not drawn) showed a pA2 of 4.5.

The molecule `O=C(NCCNC1CCCCC1)C(c1ccccc1)C1CCCCC1` (stereo not drawn) had a pA2 of 6.6.

Turning to `O=C(CCc1ncc[nH]1)NC(c1ccccc1)C1CCCCC1.O=C(O)C(=O)O` (stereo not drawn), the pA2 was 4.2.

Take `O=C(NCCc1ncc[nH]1)C(c1ccccc1)C1CCCCC1.O=C(O)C(=O)O` (stereo not drawn): the pA2 is given as 5.4.

Consider `Cl.O=C(NC1CCCCN1)C(c1ccccc1)C1CCCCC1` (stereo not drawn), for which the pA2 is 5.5.

In the case of `COc1ccc(CCN(C)CC(=O)NC(c2ccccc2)C2CCCCC2)cc1OC.O=C(O)C(=O)O` (stereo not drawn), the pA2 is reported as 6.5.

Take `C1CCC(C(CC2CCCCN2)C2CCCCC2)CC1` (stereo not drawn) [PERHEXILINE]: the pA2 is reported as 6.7.

`O=C(NCCC1=NCCN1)C(c1ccccc1)C1CCCCC1.O=C(O)C(=O)O` (stereo not drawn) displayed a pA2 of 5.7.

Turning to `O=C(NCCN1CCOCC1)C(c1ccccc1)C1CCCCC1.O=C(O)C(=O)O` (stereo not drawn), the pA2 is listed as 4.5.

On to `CN(CC(=O)N(C)C(c1ccccc1)C1CCCCC1)C1CCCCC1.O=C(O)/C=C\C(=O)O` (stereo not drawn), for which the pA2 was 4.5.

In the case of `CCN(CC)CCNC(=O)C(c1ccccc1)C1CCCCC1.Cl` (stereo not drawn), the pA2 is given as 5.4.

`O=C(NCc1c[nH]cn1)C(c1ccccc1)C1CCCCC1.O=C(O)/C=C\C(=O)O` (stereo not drawn) came in with a pA2 of 4.1.

`O=C(CC1=NCCN1)NC(c1ccccc1)C1CCCCC1.O=C(O)C(=O)O` (stereo not drawn) yielded a pA2 of 5.8.

In the case of `CN(C(=O)CNC1CCCCC1)C(c1ccccc1)C1CCCCC1.O=C(O)/C=C\C(=O)O` (stereo not drawn), the pA2 is 5.3.

As to `O=C(CNC1CCCCC1)NC(c1ccccc1)C1CCCCC1` (stereo not drawn), the pA2 is 6.5.

`O=C(Cc1ncc[nH]1)NC(c1ccccc1)C1CCCCC1.O=C(O)C(=O)O` (stereo not drawn) displayed a pA2 of 5.9.

Molecule `COc1ccccc1N1CCN(CCC(=O)NC(c2ccccc2)C2CCCCC2)CC1.O=C(O)/C=C\C(=O)O` (stereo not drawn) had a pA2 of 6.

As to `O=C(CNCC1COc2ccccc2O1)NC(c1ccccc1)C1CCCCC1.O=C(O)/C=C\C(=O)O` (stereo not drawn), the pA2 is 6.

On to `CCN(CC)CC(=O)NC(c1ccccc1)C1CCCCC1` (stereo not drawn), for which the pA2 is on record as 6.

As for `O=C(CCCNC1CCCCC1)NC(c1ccccc1)C1CCCCC1` (stereo not drawn), the pA2 is 5.8.

With `O=C(CCC1=NCCN1)NC(c1ccccc1)C1CCCCC1.O=C(O)C(=O)O` (stereo not drawn), the pA2 came out at 5.4.
